Experimental data of several laboratories.
Compare with care: the assays were run in different laboratories.
Target: Mitogen-activated protein kinase 7 (MAPK7, Homo sapiens, UniProt Q13164)

Cc1cc(O)c(-c2ccc([C@@H](C)CN(C)C)cc2)c2c1[nH]c(=O)c1sccc12 gave an inhibition of -0.313% (enzyme activity, inhibitor; 0.1 µM).
COc1ccc2[nH]c3c4[nH]c5ccc(OC)cc5c4c4c(c3c2c1)C(=O)NC4=O has a remaining binding of 69% (binding; 1 µM).
C[C@]1(O)CCCN(c2nc(Nc3ccc(S(=O)(=O)N[C@H]4CC[C@H](CN5CCN(c6ccc(C7CCC(=O)NC7=O)cc6F)CC5)CC4)cc3Cl)ncc2C(F)(F)F)C1 (some centres unmarked) gave a remaining binding of 18% (binding, competition with immobilised ligand; 1 µM).
CC#CC(=O)N1CCC[C@H]1c1nc(-c2ccc(C(=O)Nc3ccccn3)cc2)c2c(N)nccn12 has an inhibition of 0% (enzyme activity, inhibitor; 1 µM).
With CCCCC(=O)Nc1ccc(-c2ccc3ncn(CCC)c(=O)c3c2)cn1 the remaining binding was 82% (binding, competition with immobilised ligand; 0.5 µM).
With C[C@]1(O)CCCN(c2nc(Nc3ccc(S(=O)(=O)N[C@H]4CC[C@H](CN5CCN(c6ccc(C7CCC(=O)NC7=O)cc6F)CC5)CC4)cc3F)ncc2C(F)(F)F)C1 (some centres unmarked) the remaining binding was 37% (binding, competition with immobilised ligand; 1 µM).
CO[C@@H]1[C@H](N(C)C(=O)c2ccccc2)C[C@H]2O[C@]1(C)n1c3ccccc3c3c4c(c5c6ccccc6n2c5c31)C(=O)NC4 gave an inhibition of 0% (enzyme activity, inhibitor; 1 µM).
The remaining signal of C[C@H]1CC[C@H](n2c3cnccc3c3cnc(Nc4ccc5c(n4)CCN(C(=O)CO)C5)nc32)CC1 is reported as 92% (cell-free assay; 1 µM).
